Source: PubChem BioAssay
MPTP inh – permeability transition pore inhibition | isolated mouse mitochondria, Ca2+ swelling absorbance, 30 min | inhibition, % at 10 µM | 360,000 tested, 1.4% active;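 active means inhibition of 50% or more, scaled per plate between neutral and stimulator controls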;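 further: 0% = DMSO wells given calcium and 100% = 1 mM EGTA wells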
TAAR1 agonist – agonists of human TAAR1 | Q96RJ0 | CHO RD-HGA16 TAAR1, Fluo-8 calcium fluorescence; vehicle wells 0%, saturating PEA agonist 100% | activation, % at 3 µM | 360,000 tested, 0.99% active;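 active means activation above the mean activation of all test compounds in the run plus 3 SD, cut at about 38% in these data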
Target sequence (Q96RJ0 whole entry, looked up): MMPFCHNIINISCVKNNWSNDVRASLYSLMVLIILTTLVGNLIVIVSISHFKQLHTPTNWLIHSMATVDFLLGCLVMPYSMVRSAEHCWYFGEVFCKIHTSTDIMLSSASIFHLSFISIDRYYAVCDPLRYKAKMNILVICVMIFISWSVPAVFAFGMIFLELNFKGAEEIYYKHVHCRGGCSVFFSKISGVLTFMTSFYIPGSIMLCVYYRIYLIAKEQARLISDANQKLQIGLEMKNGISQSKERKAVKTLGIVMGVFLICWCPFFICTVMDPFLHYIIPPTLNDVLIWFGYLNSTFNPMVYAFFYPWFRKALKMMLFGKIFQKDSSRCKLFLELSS
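System: CHO RD-HGA16 cells carrying human TAAR1 plus Gα16; Incubation: 17-24 h seeding, 75 min 37 °C dye, 30 min RT; Measured by: Fluo-8 fluorescence, 5 s baseline then 140 s kinetic read; Control set: DMSO and PEA EC100; Replication: single well for each compound.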
TAAR1 antag – human TAAR1 antagonism; CHO RD-HGA16 TAAR1, Fluo-8 calcium fluorescence, antagonist; inhibition, % at 3 µM; 360,000 tested, 1.5% active;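 active means inhibition above a per-plate cutoff, the mean inhibition of test compounds on that plate plus 3 SD, cut at about 49% in these data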;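 further: 0% = DMSO plus EC80 beta-PEA response and 100% = DMSO alone without agonist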
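System: RD-HGA16 CHO cells with stable hTAAR1 and Gα16 | Probe or stimulus: EC80 β-phenethylamine stimulus | Dosing: 3 µM, single point | Times: Dye loading 75 min at 37 °C, then 30 min room temperature | Measured by: Fluo-8 calcium-sensitive fluorescence | Read-out basis: % inhibition of agonist calcium response | Replicates: n of 1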
GPR7 antagonist – antagonists of human GPR7 (neuropeptides B/W receptor 1); inhibition, % at 4.4 µM; GPR7-expressing cells, fluorescence antagonist assay; 290,000 tested, 1.1% active; P48145; AID 1861; in the data active means inhibition above about 16%, passing the limit was not always enough;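 further: cells stimulated with the agonist NPW; 0% = agonist with vehicle and 100% = vehicle without agonist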
Target sequence (P48145 whole entry, looked up): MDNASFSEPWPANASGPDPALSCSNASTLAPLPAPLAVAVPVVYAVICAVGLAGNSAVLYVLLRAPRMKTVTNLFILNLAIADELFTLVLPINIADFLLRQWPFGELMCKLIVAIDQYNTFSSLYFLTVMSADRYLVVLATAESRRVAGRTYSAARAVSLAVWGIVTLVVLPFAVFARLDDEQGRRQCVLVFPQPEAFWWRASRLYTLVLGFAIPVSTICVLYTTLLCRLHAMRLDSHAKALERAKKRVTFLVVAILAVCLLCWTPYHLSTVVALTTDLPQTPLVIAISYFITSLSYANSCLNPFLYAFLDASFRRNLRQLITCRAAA
DAGLB inh – blocks human DAGLB lipase activity; 340,000 tested, 0.059% active; Q8NCG7; inhibition, % at 5.17 µM; AID 504411; HEK293T DAGLB membrane lysate, EnzChek fluorogenic substrate; in the data active means inhibition above about 34%;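 further: 0% = enzyme with vehicle and 100% = wells lacking enzyme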
nonsel antag count – nonselective antagonism, TAAR1 counter-screen | shares compounds with TAAR1 antag | counterscreen cell line, calcium fluorescence, antagonist mode | inhibition, % at 3 µM | 2,400 tested, 77% active | AID 651780; in the data active means inhibition above about 22%;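 further: CHO-Ga16 host cells stimulated with ATP at an EC80 level; 0% = agonist EC80 plus vehicle and 100% = vehicle without agonist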
TAAR1 ant conf – human TAAR1 antagonism, confirmed; TAAR1-expressing cells, fluorescence antagonist read-out; inhibition, % at 3 µM; shares compounds with TAAR1 antag; 2,400 tested, 40% active; AID 651785; in the data active means inhibition above about 49%;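 further: CHO-Ga16 host cells challenged with agonist PEA near its EC80; 0% = agonist at EC80 plus vehicle and 100% = vehicle with no agonist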
Ga16 nonsel ag – nonselective Ga16 agonism, counter-screen; shares compounds with TAAR1 antag; activation, % at 3 µM; Ga16-expressing cells, calcium fluorescence, agonist counterscreen; 2,400 tested, 18% active; in the data active means activation above about 12%;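 further: 0% = vehicle wells and 100% = saturating stimulus response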
TAAR1 ag count – activates human TAAR1 in antagonist counter-screen. shares compounds with TAAR1 antag. hTAAR1 cell line, fluorescence activation, agonist mode. activation, % at 3 µM. 2,400 tested, 2% active. AID 651955; in the data active means activation above about 37%;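 further: CHO cells stably expressing TAAR1 with calcium dye readout; 0% = DMSO vehicle and 100% = full agonist response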
Numbers without * were called inactive; . = not tested or not shown. Most compounds without a hit are left out; they make up all but 4% or so of the library.

SMILES | MPTP inh | TAAR1 agonist | TAAR1 antag | GPR7 antagonist | DAGLB inh | nonsel antag count | TAAR1 ant conf | Ga16 nonsel ag | TAAR1 ag count
Cc1cccc(N2CCN(C(=O)CCn3c(=O)[nH]c4ccsc4c3=O)CC2C)c1 (centres undefined) | -0.6 | 12.5 | 60.1* | 8.2 | 0.7 | 23.3* | 44.7 | 7.7 | 7.9
Cc1ccccc1C1c2[nH]c3ccccc3c2C[C@H]2C(=O)N(c3ccccc3C(=O)NCCCN3CCOCC3)C(=O)N12 (some centres undefined) | 0.5 | 13.5 | 60.5* | 1.2 | -1.2 | 29.2* | 36.2 | 7.0 | 5.7
Cc1ccc2c(c1)cc(C(=O)NCc1ccccc1)n2C | 0.9 | -1.6 | 3.3 | 3.2 | -1.4 | . | . | . | .
COc1ccc(C(=O)OCC(=O)N(C)C2CCS(=O)(=O)C2)cc1S(=O)(=O)N1CCCc2ccccc21 (centres undefined) | -0.2 | 0.5 | -12.5 | -6.8 | -1.9 | . | . | . | .
CCOC(=O)C1(C)CCN1C(=O)c1cc(-c2ccc(Cl)cc2)oc1C (centres undefined) | 0.9 | 0.4 | 4.3 | . | . | . | . | . | .
O=C(COC(=O)c1ccc(O)cc1O)Nc1cc(-c2ccccc2)nn1-c1ccccc1 | 1.0 | 11.7 | 71.5* | . | -2.9 | 35.1* | 38.4 | 8.5 | 10.8
Oc1ccccc1N=N/C(=N/Nc1ccccc1O)c1ccccc1 | 0.5 | 1.4 | -1.9 | . | 1.3 | . | . | . | .
COc1ccc2c(c1)CC/C(=C\c1ccc(OC)c(Cn3cccn3)c1)C2=O | 4.6 | 11.6 | 60.4* | 2.0 | -9.3 | 33.6* | 50.7* | 7.7 | 8.8
CCOC(=O)c1ccc2ncc(C(=O)OCC)c(NCCN3CCOCC3)c2c1 | -1.4 | 3.2 | 2.0 | -16.2 | -4.3 | . | . | . | .
CC(C)(C)OC(=O)N1CCCC(C(=O)Nc2cccc(C(=O)N3CCCCC3)c2)C1 (centres undefined) | -0.6 | 0.4 | -0.1 | . | 3.9 | . | . | . | .
O=C(NC(c1ccc(-c2ccccc2)cc1)c1cnccn1)C1CCN(CCOc2ccc(F)cc2)CC1 (centres undefined) | 0.9 | 33.8 | 70.7* | . | . | 38.6* | 53.0* | 16.4* | 25.2
Cc1ccc(C2c3[nH]c4ccccc4c3C[C@H]3C(=O)N(c4ccccc4C(=O)NCCCN4CCOCC4)C(=O)N23)cc1 (some centres undefined) | 0.1 | 9.8 | 53.0* | 7.9 | 0.2 | 25.8* | 32.1 | 5.1 | 5.0
CCCN=C(C)C1=C(O)c2ccccc2C1=O | 1.7 | 1.3 | 2.0 | -5.8 | -2.7 | . | . | . | .
Cc1c(C(=O)NCc2ccc(Cl)c(Cl)c2)sc(=O)n1Cc1ccc(S(C)(=O)=O)cc1 | 0.0 | 20.8 | 71.7* | . | . | 34.9* | 37.1 | 13.8* | 13.5
Cc1cccc(OCC(=O)Nc2cccc(C(=O)NCC(C)C)c2)c1 | 0.8 | 32.8 | 70.5* | -7.8 | 1.9 | 10.3 | 21.6 | 7.2 | 11.2
CCOC(=O)c1cc(-c2ccccc2)nn1CC1CC(c2ccc(Cl)cc2)=NO1 (centres undefined) | -1.0 | 12.9 | 79.6* | . | -9.0 | 24.5* | 46.7 | 5.8 | 3.1
CCc1cc(=O)oc2cc(OC(C)C(=O)N3CC[C@@]4(O)CCCC[C@H]4C3)ccc12 (some centres undefined) | -0.6 | 1.3 | -16.2 | . | . | . | . | . | .
Cc1cc(=O)oc2c3c(cc(OCC(=O)NCC(=O)O)c12)OC(C)(C)CC3 | 0.4 | 4.1 | -0.5 | -12.0 | -6.7 | . | . | . | .
COC(=O)[C@]12C[C@H](CC(=O)N3CCN(C(=O)C4CC4)CC3)C(=O)N(CCC3=CCCCC3)C1=C[C@H](C(C)(C)C)O[C@@H]2C | . | -2.8 | -26.5 | . | . | . | . | . | .
COC(=O)/C=C1\OCc2cc(OCc3ccccc3)ccc21 | -2.9 | -1.4 | -32.7 | . | . | . | . | . | .
Cc1ccc(NC(=O)c2ccccc2OCC(=O)Nc2ccccc2F)cc1S(=O)(=O)N(C)C | 4.0 | 25.7 | 68.5* | . | -9.1 | 33.9* | 51.6* | 10.0 | 6.0
CC1=CCC[C@@H]2[C@]3(CC/C(=C/CO)CO)CO[C@@]2(C1)[C@@H](O)C[C@H]3C | -0.8 | 2.2 | -4.7 | . | . | . | . | . | .
Cc1ccccc1C(=O)NNC(=S)NC(=O)COc1ccccc1 | 8.7 | 0.6 | -21.4 | 9.7 | 2.2 | . | . | . | .
COc1ccc(CNC(=O)C[C@H]2C(=O)N(CCc3ccccc3)C[C@@H]2Cc2ccccc2)cc1 | 0.2 | 19.0 | 56.2* | 1.2 | -1.0 | 17.7 | 29.5 | 7.1 | 3.0
COc1ccc(-c2cc(C(=O)N3CCN(c4ncccn4)CC3)c3ccccc3n2)cc1 | -2.6 | 35.3 | 52.2* | . | -2.0 | 29.5* | 48.0 | 9.8 | 8.2
SMILES | MPTP inh | TAAR1 agonist | TAAR1 antag | GPR7 antagonist | DAGLB inh | nonsel antag count | TAAR1 ant conf | Ga16 nonsel ag | TAAR1 ag count
COc1ccccc1NC(=O)Cc1nc(CCl)cs1 | -1.5 | 0.8 | -12.2 | 1.9 | 2.4 | . | . | . | .
COc1ccccc1CN(Cc1nc2ccccc2c(=O)[nH]1)S(=O)(=O)c1ccc2ccccc2c1 | 2.9 | 7.3 | 70.3* | -3.2 | 0.6 | 25.5* | 55.7* | 7.4 | 9.6
COc1ccc(N2CCN(C(=O)c3cc(-c4cc(OC)ccc4OC)nc4ccccc34)CC2)cc1 | 0.3 | 10.4 | 60.4* | 7.2 | 3.2 | 27.3* | 48.9* | 10.5 | 14.8
NC(=O)C1CCN(C(=O)c2cc(-c3ccc(Cl)s3)nc3ccccc23)CC1 | 0.1 | 12.4 | 59.9* | . | -8.5 | 32.3* | 43.9 | 10.6 | 12.6
Cc1ccccc1-c1ccc2c(c1)[C@@H]1C[C@H](N(C)C(=O)Nc3ccccc3)[C@H]([C@H](C)O)CN1CC2 | . | 0.0 | -18.8 | . | . | . | . | . | .
COC(=O)[C@]12C[C@H](CC(=O)NCC3CCCCC3)C(=O)N(Cc3ccccc3)C1=C[C@H](C(C)(C)C)O[C@@H]2C | . | -2.2 | -43.4 | . | . | . | . | . | .
Cc1ccccc1NC(=O)C1CCCN(S(=O)(=O)c2cccc3cccnc23)C1 (centres undefined) | -1.6 | 13.4 | 54.4* | -18.5 | -3.0 | 20.4 | 39.5 | 7.4 | 6.6
NC(=O)c1nsc(C(=O)N(c2ccccc2)C(C(=O)NCc2ccc(F)cc2)c2ccc(O)cc2)c1N (centres undefined) | 1.8 | 30.4 | 74.5* | -4.5 | -0.1 | 37.6* | 63.8* | 13.8* | 18.7
N/C(=N\c1nc2ccccc2o1)NC(=O)c1ccccc1NC(=O)c1ccccc1 | -0.8 | 12.2 | 64.8* | -14.4 | -0.9 | 33.2* | 36.5 | 2.8 | -0.7
C=C1C(=O)OC2C=C(CO)C3OC3C3OC3(C)CC(OC(=O)/C(=C/C)COC(C)=O)C12 (centres undefined) | -0.5 | 1.2 | -29.8 | . | -2.9 | . | . | . | .
Cc1ccc(C)c(NC(=O)C(Sc2nc3ccccc3c(=O)n2CC(C)C)c2ccccc2)c1 (centres undefined) | 8.9 | 6.5 | 55.9* | -15.6 | -3.6 | 28.3* | 50.3* | 2.6 | 1.2
COc1ccc(CN2C[C@H](COCc3ccccc3)Oc3cccc(N4CCCC4)c3S2(=O)=O)cc1 | . | 1.3 | -29.9 | . | . | . | . | . | .
CCCCNc1nc(N(C)c2ccccc2)nc(-n2ccnc2)n1 | 10.2 | 17.2 | 50.1* | -22.4 | -7.3 | 3.4 | -4.7 | -0.2 | 0.3
